Measurements reported in ChEMBL document CHEMBL3739273, “Synthesis, biological activity evaluation and molecular docking studies of novel coumarin substituted thiazolyl-3-aryl-pyrazole-4-carbaldehydes” (Bioorg Med Chem Lett, 2015).
pIC50, pKi: −log10 of the molar value. In brackets after ≈: the same amount, converted by molar mass. Activity calls are given as the source filed them. The calls are words filed in the database; no cut-off is given here.

Experiments:
[1] = Anticancer activity against human DU145 cells assessed as cell viability after 48 hrs by MTT assay; assay type: functional, cell-based; settings: DU-145, 48 h
In short: (§1)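 MTT cytotoxicity assay in human DU-145 prostate, MCF-7 breast and HeLa cervical cancer cell lines. Doxorubicin was the reference drug.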

[2] = tested on: MCF7; assay: Anticancer activity against human MCF7 cells assessed as cell viability after 48 hrs by MTT assay; assay type: functional, cell-based; settings: MCF7, 48 h; in short: as §1
[3] = tested on: HeLa; assay: Anticancer activity against human HeLa cells assessed as cell viability after 48 hrs by MTT assay; assay type: functional, cell-based; in short: as §1
[4] = tested on: Staphylococcus aureus; assay: Antibacterial activity against methicillin-resistant Staphylococcus aureus NCTC 13616 assessed as growth inhibition at 100 ug/ml after 24 hrs by agar well diffusion method; assay type: functional, organism-based
In short: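 Agar well diffusion assay with compounds applied to wells at several concentrations, including the 100 level reported here. The zone of inhibition was measured in mm. Gentamycin sulfate was the standard drug.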

[5] = tested on: Escherichia coli; assay: Antibacterial activity against Escherichia coli ATCC 8739 after 24 hrs by microtiter plate method; assay type: functional; settings: ATCC 8739, 24 h
In short: (§2)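 Test concentrations reported in µg/mL. Gentamycin sulfate and ampicillin were the reference drugs.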

[6] = tested on: Klebsiella pneumoniae; assay: Antibacterial activity against Klebsiella pneumoniae ATCC 43816 after 24 hrs by microtiter plate method; assay type: functional; settings: ATCC 43816, 24 h; in short: as §2
[7] = tested on: Proteus vulgaris; assay: Antibacterial activity against Proteus vulgaris ATCC 13315 after 24 hrs by microtiter plate method; assay type: functional; settings: ATCC 13315, 24 h; in short: as §2
[8] = tested on: Staphylococcus aureus; assay: Antibacterial activity against methicillin-resistant Staphylococcus aureus NCTC 13616 after 24 hrs by microtiter plate method; assay type: functional; settings: NCTC 13616, 24 h
[9] = tested on: Bacillus spizizenii; assay: Antibacterial activity against Bacillus subtilis ATCC 6633 after 24 hrs by microtiter plate method; assay type: functional; settings: ATCC 6633, 24 h; in short: as §2
[10] = tested on: Bacillus cereus; assay: Antibacterial activity against Bacillus cereus ATCC 14579 after 24 hrs by microtiter plate method; assay type: functional; settings: ATCC 14579, 24 h; in short: as §2
[11] = tested on: Escherichia coli; assay: Bactericidal activity against Escherichia coli ATCC 8739 after 24 hrs; assay type: functional; settings: ATCC 8739, 24 h, read-out: MBC99.9
In short: (§3)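 MBC determined by a standard MBC protocol alongside the MIC, with values in µg/mL. Gentamycin sulfate and ampicillin were the references.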

[12] = tested on: Klebsiella pneumoniae; assay: Bactericidal activity against Klebsiella pneumoniae ATCC 43816 after 24 hrs; assay type: functional; settings: ATCC 43816, 24 h, read-out: MBC99.9; in short: as §3
[13] = tested on: Proteus vulgaris; assay: Bactericidal activity against Proteus vulgaris ATCC 13315 after 24 hrs; assay type: functional; settings: ATCC 13315, 24 h, read-out: MBC99.9; in short: as §3
[14] = tested on: Staphylococcus aureus; assay: Bactericidal activity against methicillin-resistant Staphylococcus aureus NCTC 13616 after 24 hrs; assay type: functional; settings: NCTC 13616, 24 h, read-out: MBC99.9
In short: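 MBC determined by a standard MBC protocol run alongside the MIC determination. Gentamycin sulfate and ampicillin served as reference drugs.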

[15] = tested on: Bacillus spizizenii; assay: Bactericidal activity against Bacillus subtilis ATCC 6633 after 24 hrs; assay type: functional; settings: ATCC 6633, 24 h, read-out: MBC99.9; in short: as §3
[16] = tested on: Bacillus cereus; assay: Bactericidal activity against Bacillus cereus ATCC 14579 after 24 hrs; assay type: functional; settings: ATCC 14579, 24 h, read-out: MBC99.9; in short: as §3
[17] = biological target: T1, Cytochrome P450 2A6 (Homo sapiens, UniProt P11509); assay: Inhibition of human microsomal CYP2A6; assay type: ADME
T1 sequence (P11509 whole entry): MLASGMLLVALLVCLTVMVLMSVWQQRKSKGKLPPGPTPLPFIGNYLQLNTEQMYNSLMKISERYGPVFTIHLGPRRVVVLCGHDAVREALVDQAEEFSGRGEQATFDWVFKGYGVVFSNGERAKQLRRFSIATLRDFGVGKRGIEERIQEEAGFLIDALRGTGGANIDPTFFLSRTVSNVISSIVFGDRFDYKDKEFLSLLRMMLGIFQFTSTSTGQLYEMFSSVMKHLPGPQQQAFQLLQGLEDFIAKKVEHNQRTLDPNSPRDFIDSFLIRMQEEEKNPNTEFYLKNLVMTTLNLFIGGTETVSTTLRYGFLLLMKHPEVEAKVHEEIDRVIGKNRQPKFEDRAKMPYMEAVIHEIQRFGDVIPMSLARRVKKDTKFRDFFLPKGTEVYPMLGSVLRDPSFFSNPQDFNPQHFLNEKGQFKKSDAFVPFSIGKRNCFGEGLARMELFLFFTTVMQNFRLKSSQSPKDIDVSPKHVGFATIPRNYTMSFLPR

[18] = tested on: Bacillus cereus; assay: Antibacterial activity against Bacillus cereus ATCC 14579 assessed as growth inhibition at 100 ug/ml after 24 hrs by agar well diffusion method; assay type: functional
In short: (§4)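 Agar well diffusion. Compounds were tested at 10, 20, 100, 200 and 300 µg/mL, and the zone of inhibition was measured in mm. Gentamycin sulfate was the reference drug.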

[19] = tested on: Bacillus spizizenii; assay: Antibacterial activity against Bacillus subtilis ATCC 6633 assessed as growth inhibition at 100 ug/ml after 24 hrs by agar well diffusion method; assay type: functional, organism-based; in short: as §4
[20] = n-Octanol-phosphate buffer partition coefficient, log P of the compound at pH 7.4 after 30 mins by shake flask method; assay type: physicochemical
In short: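 Shake-flask partition between n-octanol and 50 mM phosphate buffer, pH 7.4. P calculated and expressed as logP.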

Row | SMILES | pIC50 [1] | pIC50 [2] | pIC50 [3] | growth inhibition (GI) [4] | MIC [5] | MIC [6] | MIC [7] | MIC [8] | MIC [9] | MIC [10] | MBC [11] | MBC [12] | MBC [13] | MBC [14] | MBC [15] | MBC [16] | pKi [17] | growth inhibition (GI) [18] | growth inhibition (GI) [19] | logD at 0.5 h [20]
1 | COc1cccc2cc(-c3csc(-n4cc(C=O)c(-c5ccc(C)cc5)n4)n3)c(=O)oc12 | 4.50 | 4.37 | 4.55 | inactive | 133 µg/mL (≈ 299 µM) | 150 µg/mL (≈ 338 µM) | 142 µg/mL (≈ 320 µM) | 150 µg/mL (≈ 338 µM) | 150 µg/mL (≈ 338 µM) | 136 µg/mL (≈ 307 µM) | 260 µg/mL (≈ 586 µM) | 300 µg/mL (≈ 676 µM) | 285 µg/mL (≈ 643 µM) | 300 µg/mL (≈ 676 µM) | 300 µg/mL (≈ 676 µM) | 275 µg/mL (≈ 620 µM) | 8.71 |  |  | 
2 | COc1cccc2c1C(=O)c1c(O)c3c(c(O)c1C2=O)C[C@@](O)(C(=O)CO)C[C@@H]3O[C@H]1C[C@H](N)[C@H](O)[C@H](C)O1 [DOXORUBICIN] | 5.60 |  | 5.41 |  |  |  |  |  |  |  |  |  |  |  |  |  |  |  |  | 
3 | O=Cc1cn(-c2nc(-c3cc4cc(Cl)cc(Cl)c4oc3=O)cs2)nc1-c1ccc(Cl)cc1 | 4.51 | 4.66 | 4.99 | Active | 111 µg/mL (≈ 221 µM) | 105 µg/mL (≈ 209 µM) | 113 µg/mL (≈ 225 µM) | 112 µg/mL (≈ 224 µM) | 111 µg/mL (≈ 220 µM) | 112 µg/mL (≈ 223 µM) | 220 µg/mL (≈ 438 µM) | 155 µg/mL (≈ 308 µM) | 225 µg/mL (≈ 448 µM) | 225 µg/mL (≈ 448 µM) | 165 µg/mL (≈ 328 µM) | 220 µg/mL (≈ 438 µM) | 8.57 | Active | Active | 3
4 | O=Cc1cn(-c2nc(-c3cc4c(ccc5ccccc54)oc3=O)cs2)nc1-c1ccccc1 | 4.92 | 4.40 | 4.88 |  | 133 µg/mL (≈ 295 µM) | 150 µg/mL (≈ 334 µM) | 150 µg/mL (≈ 334 µM) | 135 µg/mL (≈ 300 µM) | 123 µg/mL (≈ 273 µM) | 139 µg/mL (≈ 309 µM) | 260 µg/mL (≈ 578 µM) | 225 µg/mL (≈ 501 µM) | 300 µg/mL (≈ 667 µM) | 270 µg/mL (≈ 601 µM) | 240 µg/mL (≈ 534 µM) | 275 µg/mL (≈ 612 µM) | 10.24 |  |  | 3.54
